From ChEMBL document CHEMBL1129667, “Synthesis and antiviral activity of 2'-deoxy-4'-thio purine nucleosides” (J Med Chem, 1996)

What was measured:
CCRF-CEM [1] = experiment: Cytotoxic activity of compound against growing cultures of human leukemic T-cell lines CEM at 100 uM; assay type: functional
MRC5 [2] = experiment: Cytotoxic activity of compound against uninfected MRC5 cells; assay type: functional; settings: Homo sapiens
Outline: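 Uninfected MRC5 monolayers given the same six compound concentrations in triplicate and incubated 5 days. Minimum cytotoxic dose estimated by microscopic examination.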

Homo sapiens [3] = species on record: Homo sapiens; experiment: Cytotoxic activity of compound against uninfected 2.2.15 cells.; assay type: functional; settings: HepG2 2.2.15
Outline: (§1)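 Growing cultures of 2.2.15 cells, used for both antiviral effect and cytotoxicity. IC50 and CC50 each come from five compound concentrations encompassing the value. Data are means of four replicate samples.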

IM-9 [4] = experiment: Cytotoxic activity of compound against growing cultures of human leukemicB-cell line IM-9 at 100 uM; assay type: functional
Homo sapiens [5] = species on record: Homo sapiens; experiment: Inhibitory activity of compound against hepatitis B virus (HBV) in growing cultures of 2.2.15 cells; assay type: functional, cell-based; settings: HepG2 2.2.15; outline: as §1
MRC5 [6] = experiment: Inhibitory activity of compound against human cytomegalovirus (HCMV) strain AD169 in monolayers of MRC5 cells; assay type: functional, cell-based
Outline: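 MRC5 human embryonic lung monolayers infected with HCMV AD169 at ca. 0.01 infectious particles/cell. Compound added at six concentrations, each in triplicate, then incubated 5 days. IC50 estimated from well HCMV DNA measured by blotting and quantitative specific DNA hybridization. Reported value is the mean of at least two determinations done at different times.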

MOLT-4 [7] = experiment: Cytotoxic activity of compound against growing cultures of human leukemic T-cell lines Molt-4 at 100 uM; assay type: functional
MOLT-4 [8] = experiment: Cytotoxic activity of compound against growing cultures of human leukemic T-cell lines Molt-4 100 uM; assay type: functional
CCRF-CEM [9] = experiment: Cytotoxic activity of compound against growing cultures of human leukemic T-cell lines CEM 100 uM; assay type: functional
CCRF-CEM [10] = experiment: Cytotoxic activity of compound against growing cultures of human leukemic T-cell lines CEM; assay type: functional
Outline: (§2)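 Growing cultures of the human leukemic line (T-cell CEM or Molt 4; B-cell IM-9). CC50 taken from five compound concentrations spanning the CC50. Data are means of three replicate samples.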

IM-9 [11] = experiment: Cytotoxic activity of compound against growing cultures of human leukemicB-cell line IM-9; assay type: functional; outline: as §2
MOLT-4 [12] = experiment: Cytotoxic activity of compound against growing cultures of human leukemic T-cell lines Molt-4; assay type: functional; outline: as §2

SMILES | Control (CCRF-CEM [1]) [%] | CC50 (MRC5 [2]) [µM] | CC50 (Homo sapiens [3]) [µM] | Control (IM-9 [4]) [%] | IC50 (Homo sapiens [5]) [µM] | IC50 (MRC5 [6]) [µM] | Control (MOLT-4 [7]) [%] | CC50 (MOLT-4 [8]) [µM] | CC50 (IM-9 [4]) [µM] | CC50 (CCRF-CEM [9]) [µM] | CC50 (CCRF-CEM [10]) [µM] | CC50 (IM-9 [11]) [µM] | CC50 (MOLT-4 [12]) [µM]
CCCNc1nc(N)nc2c1ncn2C1CC(O)C(CO)S1 (stereo unspecified) | 68 | > 50 | > 0.2 | 92 | 0.061 | 2 | 52 |  |  |  |  |  | 
Nc1nc(Cl)c2ncn(C3CC(O)C(CO)S3)c2n1 (stereo unspecified) |  | 2 | > 0.2 |  | 0.001 | 0.1 |  | 3.8 | 42 | 10 |  |  | 
COc1nc(N)nc2c1ncn2C1CC(O)C(CO)S1 (stereo unspecified) |  | > 5 | 14 |  | 0.0025 | 0.062 |  |  |  |  | 8 | 5 | 2
Nc1nc(OCC2CC2)c2ncn(C3CC(O)C(CO)S3)c2n1 (stereo unspecified) |  | > 20 | > 0.2 |  | 0.035 | 0.6 |  |  |  |  | 41 | 61 | 13
Nc1nc(NC2CC2)c2ncn(C3CC(O)C(CO)S3)c2n1 (stereo unspecified) | 68 | 15 | 77 | 78 | 0.0072 | 0.2 | 11 |  |  |  |  |  | 
CN(c1nc(N)nc2c1ncn2C1CC(O)C(CO)S1)C1CC1 (stereo unspecified) | 58 | > 20 | 101 | 72 | 0.3 | 2 |  |  |  |  |  |  | 100
Nc1nc(O)c2ncn(C3CC(O)C(CO)S3)c2n1 (stereo unspecified) |  | 2 | 13 |  | 0.002 | 0.06 |  |  |  |  | 9 | 4 | 14
CCN(C)c1nc(N)nc2c1ncn2C1CC(O)C(CO)S1 (stereo unspecified) | 69 | > 20 | > 200 | 85 | 0.19 | 2 | 77 |  |  |  |  |  | 
C=CCNc1nc(N)nc2c1ncn2C1CC(O)C(CO)S1 (stereo unspecified) |  | > 200 | > 0.2 | 67 | 0.058 | 1.5 |  |  |  |  | 60 |  | 40
Nc1nc(N2CCCC2)c2ncn(C3CC(O)C(CO)S3)c2n1 (stereo unspecified) | 71 | > 200 | > 200 | 99 | 0.85 | 10 | 112 |  |  |  |  |  | 
CSc1nc(N)nc2c1ncn2C1CC(O)C(CO)S1 (stereo unspecified) | 78 | > 20 | > 200 | 88 | 0.45 | 2 | 73 |  |  |  |  |  | 
CC(C)Nc1nc(N)nc2c1ncn2C1CC(O)C(CO)S1 (stereo unspecified) | 80 | > 100 | > 200 | 90 | 0.3 | 4 | 77 |  |  |  |  |  | 
Nc1nc(N2CCCCC2)c2ncn(C3CC(O)C(CO)S3)c2n1 (stereo unspecified) | 80 | > 200 | > 200 | 88 | 4 | 6 | 77 |  |  |  |  |  | 
